{"source": "paper PMC4135234", "about": "(Combinatorial chemistry & high throughput screening, 2014)", "key": {"LIN28A [1]": {"molecular_target": "T1, LIN28A (Homo sapiens, UniProt Q9H9Z2)", "T1 sequence (Q9H9Z2 1-209)": "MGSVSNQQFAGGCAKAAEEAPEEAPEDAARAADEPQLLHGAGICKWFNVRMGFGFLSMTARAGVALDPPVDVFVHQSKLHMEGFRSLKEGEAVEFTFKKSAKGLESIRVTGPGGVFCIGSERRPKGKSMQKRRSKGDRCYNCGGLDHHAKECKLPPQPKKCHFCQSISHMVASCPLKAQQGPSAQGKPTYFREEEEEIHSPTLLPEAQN", "assay": "SYBR-based RNA EMSA, ssRNA oligo binding to GST-LIN28A", "conditions": "200 pmols ssRNA oligo, 500 to 2500 ng GST-protein; symbols not defined"}, "MSI1 [2]": {"molecular_target": "T2, MSI1 (Homo sapiens, UniProt O43347)", "T2 sequence (O43347 whole entry)": "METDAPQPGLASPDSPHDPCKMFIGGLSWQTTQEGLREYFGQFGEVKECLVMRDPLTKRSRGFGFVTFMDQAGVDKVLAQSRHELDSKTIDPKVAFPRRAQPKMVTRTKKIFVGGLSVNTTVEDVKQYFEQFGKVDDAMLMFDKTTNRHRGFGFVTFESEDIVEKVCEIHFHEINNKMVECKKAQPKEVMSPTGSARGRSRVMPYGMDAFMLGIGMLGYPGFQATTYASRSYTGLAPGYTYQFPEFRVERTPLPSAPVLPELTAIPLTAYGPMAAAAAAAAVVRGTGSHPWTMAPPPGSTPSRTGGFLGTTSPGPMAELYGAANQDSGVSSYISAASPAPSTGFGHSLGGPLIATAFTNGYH", "assay": "SYBR-based RNA EMSA, ssRNA oligo binding to GST-MSI1", "conditions": "200 pmols ssRNA oligo, 500 to 2500 ng GST-protein; symbols not defined"}, "MSI2 [3]": {"molecular_target": "T3, MSI2 (Homo sapiens, UniProt Q96DH6)", "T3 sequence (Q96DH6 whole entry)": "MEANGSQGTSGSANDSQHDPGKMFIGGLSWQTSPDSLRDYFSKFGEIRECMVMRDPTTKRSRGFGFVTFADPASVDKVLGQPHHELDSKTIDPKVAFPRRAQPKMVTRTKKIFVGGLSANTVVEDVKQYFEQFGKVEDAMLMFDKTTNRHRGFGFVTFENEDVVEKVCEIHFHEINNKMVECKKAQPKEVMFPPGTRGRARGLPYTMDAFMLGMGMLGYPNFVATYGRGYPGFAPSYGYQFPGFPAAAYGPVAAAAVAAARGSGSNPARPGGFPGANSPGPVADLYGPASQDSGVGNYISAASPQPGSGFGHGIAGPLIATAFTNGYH", "assay": "SYBR-based RNA EMSA, ssRNA oligo binding to GST-MSI2", "conditions": "200 pmols ssRNA oligo, 500 to 2500 ng GST-protein; symbols not defined"}, "MSI": {"tested_on": "MSI", "assay": "FP MSI RNA binding assay, statement does not separate MSI1 and MSI2", "design": "species or system human", "conditions": "10 μM"}, "LIN28A [4]": {"molecular_target": "T1, LIN28A", "assay": "Orthogonal SYBR-based EMSA, inhibition of RNA binding to LIN28A", "conditions": "1 mM (LC), MSI Oligo #2 200 pmols, 1000 ng protein", "in_short": "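GST-LIN28A (1000 ng, E. coli-expressed) pre-incubated 30 min at room temperature in EMSA buffer with 1% DMSO, 10 μM test compound or 1 mM oleic acid. Then 200 pmols 15-nt ssRNA MSI Oligo #2 added for 30 min more (20 μL). Native 10% polyacrylamide TBE gel in chilled 0.5X TBE at 4°C, 100V, 2–2.5 h. 2X SYBR Safe stain, imaged. At least two repeats.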"}, "MSI1 [5]": {"molecular_target": "T2, MSI1", "assay": "Orthogonal SYBR-based EMSA, inhibition of RNA binding to MSI1", "conditions": "1 mM (LC), MSI Oligo #2 200 pmols, 1000 ng protein"}, "MSI2 [6]": {"molecular_target": "T3, MSI2", "assay": "Orthogonal SYBR-based EMSA, inhibition of RNA binding to MSI2", "conditions": "1 mM (LC), MSI Oligo #2 200 pmols, 1000 ng protein"}, "MSI2 [7]": {"molecular_target": "T3, MSI2", "assay": "FP probe displacement, 1536-well, MSI2", "format": "binding", "in_short": "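Displacement of 10 nM Cy3-C9-r(GUAGUAGU) probe from 1 μM GST-MSI2 was run as a dose response in 1536-well format, with FP read using Cy3 filters. IC50 for displacement came from two independent experiments, each performed in triplicate.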"}}, "data": [{"compound": "MSI Oligo #4: ssRNA oligo GUAGUAGUAGUAGUA, 15 nt, 4 MSI binding motifs (RNA, backbone not given here)", "values": [{"measurement": "Binding affinity(EMSA) LIN28A", "setting": "LIN28A [1]", "value": "highest affinity"}, {"measurement": "Binding affinity(EMSA) MSI1", "setting": "MSI1 [2]", "value": "highest affinity"}, {"measurement": "Binding affinity(EMSA) MSI2", "setting": "MSI2 [3]", "value": "highest affinity"}]}, {"compound": "CC[C@@]1(O)C[C@H](O[C@H]2C[C@H](N(C)C)[C@H](O)[C@H](C)O2)c2c(cc3c(c2O)C(=O)c2c(O)cccc2C3=O)[C@H]1C(=O)OC", "note": "[aklavine]", "values": [{"measurement": "MSI inhibition activity in FP pilot screen, in words", "setting": "MSI", "value": "inhibiting MSI binding activity"}]}, {"compound": "ssRNA Oligo #8: non-specific ssRNA oligo AGGGAUCGAAAAUUG, 15 nt, no binding motif (RNA, backbone not given here)", "values": [{"measurement": "Binding affinity(EMSA) LIN28A", "setting": "LIN28A [1]", "value": "high affinity"}]}, {"compound": "CCCCCCCC/C=C\\CCCCCCCC(=O)O", "note": "[oleic acid, reference compound]", "values": [{"measurement": "% inhibition of RNA binding to LIN28A (EMSA)", "setting": "LIN28A [4]", "value": "> 80", "unit": "%"}, {"measurement": "% inhibition of RNA binding to MSI1 (EMSA)", "setting": "MSI1 [5]", "value": "> 80", "unit": "%"}, {"measurement": "% inhibition of RNA binding to MSI2 (EMSA)", "setting": "MSI2 [6]", "value": "> 80", "unit": "%"}, {"measurement": "IC50", "setting": "MSI2 [7]", "value": "29 ± 1.7", "unit": "µM"}]}, {"compound": "COc1cccc2c1C(=O)c1c(O)c3c(c(O)c1C2=O)C[C@@](O)(C(C)=O)C[C@@H]3O[C@H]1C[C@H](N)[C@H](O)[C@H](C)O1", "note": "[daunorubicin, reference compound]", "values": [{"measurement": "MSI inhibition activity in FP pilot screen, in words", "setting": "MSI", "value": "inhibiting MSI binding activity"}]}, {"compound": "COc1cccc2c1C(=O)c1c(O)c3c(c(O)c1C2=O)C[C@@](O)(C(=O)CO)C[C@@H]3O[C@H]1C[C@H](N)[C@H](O)[C@H](C)O1", "note": "[doxorubicin, reference compound]", "values": [{"measurement": "MSI inhibition activity in FP pilot screen, in words", "setting": "MSI", "value": "inhibiting MSI binding activity"}]}, {"compound": "CC(=O)[C@]1(O)Cc2c(O)c3c(c(O)c2[C@@H](O[C@H]2C[C@H](N)[C@H](O)[C@H](C)O2)C1)C(=O)c1ccccc1C3=O", "note": "[idarubicin, reference compound]", "values": [{"measurement": "MSI inhibition activity in FP pilot screen, in words", "setting": "MSI", "value": "inhibiting MSI binding activity"}]}, {"compound": "CC[C@@]1(O)C[C@H](O)c2c(cc3c(c2O)C(=O)c2c(O)ccc(O)c2C3=O)[C@H]1C(=O)OC", "note": "[rutilantinone]", "values": [{"measurement": "MSI inhibition activity in FP pilot screen, in words", "setting": "MSI", "value": "inhibiting MSI binding activity"}]}]}
